# Hck Nef HTS – inhibitors of Nef-activated human Hck kinase, primary screen, biochemical, Z-Lyte FRET, 384-well, Hck-YEEI. Tyrosine-protein kinase HCK (Homo sapiens), P08631. Recombinant Hck-YEEI plus Nef, Z-Lyte FRET kinase assay. inhibition, % at 20 µM. 0.68% of 220,000 active. AID 463187, 2010;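 active = Hck-Nef kinase inhibition above about 50%, limit read from the data; inactive = inhibition below that limit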;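 also: 0% = DMSO with Hck plus Nef and 100% = Hck alone without Nef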
# RanGTP-Imp inh – inhibitors of RanGTP-importin-beta interaction, primary screen, biochemical, FRET, CFP-Ran, YFP-importin-beta, homogeneous. cell-free CFP-Ran/YFP-importin-beta FRET ratio. AID 2216, 2009. 1.1% of 300,000 active. Ran GTPase (GTP-bound) - importin-beta complex. inhibition, % (no concentration beside the values);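 active = more than half of the replicate wells show a fall in the fluorescence ratio signal beyond about 16%, limit read from the data, passing the limit was not always enough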;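 also: 0% = DMSO wells and 100% = Ran loaded with GDP instead of GTP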
# Runt-CBFb FRET – inhibitors of RUNX1 Runt–CBFb binding, primary screen, biochemical, FRET, Cerulean-Runt, Venus-CBFb, uHTS; Runt-related transcription factor 1 (Homo sapiens) + Core-binding factor subunit beta …; Cerulean-Runt/Venus-CBFb FRET ratio 530/480, 1 h; inhibition, % at 20 µM; 0.46% of 220,000 active; AID 1496, 2009;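 active = inhibition over about 50% at 20 µM in the single-dose screen, limit read from the data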;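 also: 0% = DMSO wells and 100% = excess unlabeled CBFb competitor control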
# Target sequence (Q01196 whole entry, looked up): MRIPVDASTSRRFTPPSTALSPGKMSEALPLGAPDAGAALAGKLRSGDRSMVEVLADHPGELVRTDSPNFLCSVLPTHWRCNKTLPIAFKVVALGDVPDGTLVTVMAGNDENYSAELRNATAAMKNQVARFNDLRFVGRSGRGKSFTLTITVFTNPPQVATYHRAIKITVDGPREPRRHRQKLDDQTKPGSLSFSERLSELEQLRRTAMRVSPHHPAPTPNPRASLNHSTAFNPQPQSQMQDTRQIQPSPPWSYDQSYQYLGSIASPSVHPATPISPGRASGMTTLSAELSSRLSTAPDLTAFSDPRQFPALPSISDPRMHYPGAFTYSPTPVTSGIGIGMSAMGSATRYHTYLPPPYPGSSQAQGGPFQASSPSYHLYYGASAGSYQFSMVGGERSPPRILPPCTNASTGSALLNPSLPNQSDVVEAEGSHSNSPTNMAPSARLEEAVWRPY
# Target sequence (Q13951 whole entry, looked up): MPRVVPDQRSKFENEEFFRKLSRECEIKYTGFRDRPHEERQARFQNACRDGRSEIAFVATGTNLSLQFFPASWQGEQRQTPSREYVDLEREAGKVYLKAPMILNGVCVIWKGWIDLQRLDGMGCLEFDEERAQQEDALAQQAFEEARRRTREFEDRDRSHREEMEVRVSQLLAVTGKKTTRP
#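 System: Cerulean-labeled Runt domain protein | Quantity: 100 nM of each labeled protein | Schedule: 1 h compound exposure, room temperature | Detection: Fluorescence energy transfer, 422 nm excitation, 530/480 nm emission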
# TbHK1 inh – Trypanosoma brucei hexokinase 1 inhibitors, primary screen, biochemical, G6PDH-coupled NADH absorbance, MLSCN library; hexokinase 1 [Trypanosoma brucei]; recombinant TbHK1, G6PDH-coupled NADH A340; inhibition, % at 10 µM; 0.11% of 220,000 active; AID 1430, 2008;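 active = inhibition of 50% or more in the single-dose primary screen; inactive = inhibition below 50%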
# p97 ATPase inh – inhibitors of human p97 ATPase, primary screen, biochemical | Transitional endoplasmic reticulum ATPase (Homo sapiens), P55072 | 0.42% of 220,000 active | inhibition, % at 8 µM | recombinant p97 ATPase, Kinase-Glo ATP luminescence, 3 h | AID 1481, 2009; in the data active = inhibition above about 15%;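 also: 0% = DMSO vehicle and 100% = wells lacking enzyme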
# Runt-SMMHC FRET – inhibitors of RUNX1 Runt–CBFb-SMMHC binding, primary screen, biochemical, FRET, Cerulean-Runt, Venus-CBFb-SMMHC, uHTS; 0.74% of 220,000 active; Runt-related transcription factor 1 (Homo sapiens) + Core-binding factor subunit beta …; Cerulean-Runt/Venus-CBFb-SMMHC FRET ratio 530/480, 1 h; AID 1434, 2008; inhibition, % at 20 µM;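 active = mean inhibition across duplicate retests at 20 µM reaching about 50%, limit read from the data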;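 also: 0% = DMSO wells and 100% = wells with excess untagged CBFb-SMMHC; inhibitors lower the FRET ratio by blocking Runt binding to CBFb-SMMHC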
# * = called active by the depositor; u = inconclusive; x = no result shown; + = active, no number. Shown are actives, neighbours in structure and some others; about 2.1% of the full set was active somewhere.
SMILES,Hck Nef HTS,RanGTP-Imp inh,Runt-CBFb FRET,TbHK1 inh,p97 ATPase inh,Runt-SMMHC FRET
COc1ccc(CCNC2CC(C)N(C)CC2C)cc1OC (stereo unspecified),-1,27*,20,1,-4,27
COC(=O)c1cc2c(=O)n3ccccc3nc2n(C)c1=N,x,x,13,x,x,42
CC1=NN(S(=O)(=O)c2ccc(Cl)cc2Cl)C(=O)c2ccccc2O1,24,-1,-2,-10,1,0
Cc1ccc(CNC(=O)/C(C#N)=C\c2ccc(N(C)C)cc2)cc1,3,72*,12,5,1,61*
C#CCCOC(=O)N1C2=NC(C(=O)OC)=C(C(=O)OC)[C@@H]3N(Cc4ccccc4)c4ccccc4[C@]23C[C@H]1C(=O)OC,26,u,-3,-20,x,-2
CCOc1ccccc1NC(=O)COC(=O)C(CC)c1ccccc1 (stereo unspecified),4,x,-3,3,-1,-2
N#CC1=C(N)C(C#N)(C#N)[C@H](c2ccncc2)[C@H]2CN(C(=O)OCc3ccccc3)CC=C12,-6,11,13,-1,-3,18
CCOCCCNC(=S)N1CCCN(c2nc3cc(C)ccc3cc2C#N)CC1,20,4,10,2,2,76*
COc1cc2c(cc1OC)CN(Cc1cc(=O)oc3cc(C)c(C)cc13)CC2,1,u,-2,-14,-1,2
CCCCc1cc(=O)oc2cc(C)cc(O)c12,-1,1,x,-9,-1,-44
CCCCNC(=S)N1CCN(c2ccc(C(C)=O)cc2)CC1,22,u,-1,-43,0,-3
CCN(CC)Cc1c(O)c(Cl)cc2c(C)cc(=O)oc12,+,13,76*,-25,3,138*
Nc1c(C(=O)NCc2ccccc2)c2nc3ccccc3nc2n1CCCN1CCOCC1,40,101*,79*,-15,-4,76*
CCOc1ccc2nc(NCCCNS(=O)(=O)c3ccc(C)cc3)c(C#N)cc2c1,-8,129*,6,5,3,102*
CSc1nc(NCCOCCO)c2sc3nc(-c4ccco4)c4c(c3c2n1)CCC4,81*,u,24,-7,9,-20
O=C(Nc1nccs1)c1cc2c(s1)-c1ccccc1OC2,4,4,-22,-2,6,32
c1ccc(CNc2nc(-c3ccccc3)nc3ccccc23)cc1,x,-2,x,x,x,x
CC1(C)CC(=O)CC(=Nc2ccc(C(=O)O)cc2)C1,1,45*,0,-35,4,3
COC(=O)c1c(NC(C)=O)sc2c1CCN(Cc1ccccc1)C2,x,91*,x,x,x,x
O=c1nc(-c2ccccc2)c2ccccc2[nH]1,5,-4,1,-8,5,0
Oc1ccc(N=C/C=C/c2ccc(Br)cc2)cc1-c1nc2ccccc2s1,3,38*,34,1,-1,36
O=c1oc2ccccc2cc1-c1nc2c(s1)CCCC2,33,83*,52*,6,-6,42
Cn1cnnc1Sc1nc2ccccc2nc1NS(=O)(=O)c1ccccc1,-6,10,9,-15,1,28
N#CC1=C(N)Oc2cc(O)ccc2C1c1ccccc1 (stereo unspecified),-8,53*,49,3,-4,65*
Cc1c(Cl)sn(-c2ccc(Cl)cc2)c1=O,-107,x,29,35,6,53*
SMILES,Hck Nef HTS,RanGTP-Imp inh,Runt-CBFb FRET,TbHK1 inh,p97 ATPase inh,Runt-SMMHC FRET
CCOCCCNc1nc2nc3ccc(C)cn3c(=O)c2cc1C(=O)NCC1CCCO1 (stereo unspecified),199*,-1,x,-1,3,x
O=C(Cn1c(=O)n(Cc2ccc(F)cc2)c(=O)c2ccccc21)NCC1CCCO1 (stereo unspecified),x,4,x,x,x,x
CCc1ccccc1N(CC(=O)N1CCc2ccccc2C1)S(C)(=O)=O,x,3,x,x,x,x
O=C(O)/C(=C\c1ccccc1Cl)c1ccc(S(=O)(=O)N2CCCCC2)s1,2,u,0,9,2,-5
NC(=S)N/N=C/c1ccccc1OC(=O)c1cc2ccccc2oc1=O,x,6,x,x,x,x
NC(=S)Cc1nc(-c2ccccc2)cs1,10,30*,0,-2,7,-4
COc1ccccc1N(/N=C1\Sc2ccccc2C1=O)C(C)=O,25,5,-5,-16,15*,-9
COc1cc(C(=S)N2CCC(Cc3ccccc3)CC2)ccc1OCC(N)=O,x,-4,x,x,x,x
COc1ccc(C2C=C(c3ccccc3)Nc3ncnn32)cc1 (stereo unspecified),1,6,18,-25,-1,63*
CCOCCCn1c(=NC(=O)c2ccc(OC)c(OC)c2)c(C#N)cc2c(=O)n3cccc(C)c3nc21,13,86*,106*,-4,1,143*
Oc1csc(Cc2nc(-c3ccc(-c4ccccc4)cc3)cs2)n1,0,-6,-14,-32,-2,-50
Cn1c2ccccc2c(=O)c2ccc(C#Cc3ccc(N)cc3)cc21,x,86*,x,x,x,x
Cc1cc(C(=O)COC(=O)c2ccccc2Br)c(C)n1CC1CCCO1 (stereo unspecified),25,-1,-1,-13,-13,0
CCCn1c2ccccc2c2cnn(CC(=O)NCCN(C)C)c(=O)c21,x,20*,x,x,x,x
O=C(c1ccccc1)c1ccc2nc(-c3ccco3)c(-c3ccco3)nc2c1,58*,0,5,3,8,-33
CCN1CCc2c(sc(NC(=O)c3ccc(S(=O)(=O)N4CC(C)OC(C)C4)cc3)c2C(N)=O)C1 (stereo unspecified),x,28*,x,x,x,x
Cc1onc(-c2ccccc2)c1C(=O)NC(=S)Nc1sc2c(c1C#N)CCC(C)C2 (stereo unspecified),-2,-1,20,-13,4,16
CCCC1C2CN(C(C)=O)CC=C2C(C#N)=C(N)C1(C#N)C#N (stereo unspecified),0,9,4,-12,2,10
Cc1ccc(S(=O)(=O)c2cc3c(=O)n4ccccc4nc3n(CCc3ccccc3)c2=N)cc1,x,64*,x,x,x,x
Cc1ccc(C(=O)N2CCN(S(=O)(=O)c3cc(Br)ccc3Br)CC2)o1,x,6,x,x,x,x

# Source: PubChem BioAssay (several laboratories)
